# Not all results are given here.
# Apaf-1 act: activates human Apaf-1 apoptosome; Apaf-1 apoptosome caspase-3 activation, DEVD-Rh110 fluorescence; hits give low values; activity change, negative = activation, % at 20 µM; actives 0.31% (n = 330,000);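 active means activity change at or below -40% at 20 µM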
# Target sequence (O14727 whole entry, looked up): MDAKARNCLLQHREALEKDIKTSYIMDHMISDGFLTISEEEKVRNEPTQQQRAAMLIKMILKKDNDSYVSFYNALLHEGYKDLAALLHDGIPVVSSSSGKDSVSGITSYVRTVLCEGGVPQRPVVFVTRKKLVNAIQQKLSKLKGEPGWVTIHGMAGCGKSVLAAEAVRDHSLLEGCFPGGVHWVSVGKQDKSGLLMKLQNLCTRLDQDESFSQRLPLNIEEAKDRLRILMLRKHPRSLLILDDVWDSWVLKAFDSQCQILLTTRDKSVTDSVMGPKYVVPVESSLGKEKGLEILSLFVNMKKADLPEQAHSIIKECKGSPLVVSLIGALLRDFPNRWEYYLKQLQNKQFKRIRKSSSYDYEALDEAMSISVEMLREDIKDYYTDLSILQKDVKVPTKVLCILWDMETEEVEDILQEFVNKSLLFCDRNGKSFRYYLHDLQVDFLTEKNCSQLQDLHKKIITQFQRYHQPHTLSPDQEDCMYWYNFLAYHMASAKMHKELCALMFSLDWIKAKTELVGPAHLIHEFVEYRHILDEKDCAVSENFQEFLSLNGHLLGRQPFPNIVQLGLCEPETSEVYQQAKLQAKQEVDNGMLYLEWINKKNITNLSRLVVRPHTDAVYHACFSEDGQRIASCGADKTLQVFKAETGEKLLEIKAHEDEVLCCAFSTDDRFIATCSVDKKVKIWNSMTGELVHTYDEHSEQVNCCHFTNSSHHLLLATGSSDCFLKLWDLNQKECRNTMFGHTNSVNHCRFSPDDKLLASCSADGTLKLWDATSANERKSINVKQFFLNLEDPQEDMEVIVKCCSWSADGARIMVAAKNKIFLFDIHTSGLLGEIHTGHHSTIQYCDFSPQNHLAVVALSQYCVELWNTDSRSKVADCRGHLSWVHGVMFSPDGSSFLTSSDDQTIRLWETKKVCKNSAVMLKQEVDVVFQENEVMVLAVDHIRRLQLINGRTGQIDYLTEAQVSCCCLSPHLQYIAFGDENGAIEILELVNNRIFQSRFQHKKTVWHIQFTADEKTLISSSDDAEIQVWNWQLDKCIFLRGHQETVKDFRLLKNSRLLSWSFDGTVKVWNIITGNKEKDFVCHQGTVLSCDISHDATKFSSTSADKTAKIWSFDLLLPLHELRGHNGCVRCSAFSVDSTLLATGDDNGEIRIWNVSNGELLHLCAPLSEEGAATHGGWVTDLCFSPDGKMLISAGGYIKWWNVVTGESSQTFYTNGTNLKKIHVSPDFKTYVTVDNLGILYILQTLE
#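 Assay system – biochemical Apaf-1 apoptosome reconstitution · Medium – 20 mM HEPES buffer, pH 7.5, containing CHAPS and BSA · Incubation – 30 min preincubation, 50 min reaction, room temperature · Measured by – Caspase-3-released Rh110 fluorescence, 540 nm emission, 480 nm excitation · Read-out – Caspase-3 cleavage activity downstream of Apaf-1 activation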
# Rh110 interf act: counter-screen for Apaf-1 activators: fluorescence interference; shares compounds with Apaf-1 act; Rh110 fluorescence interference, quenched caspase reaction, Ex480/Em540; fluorescence interference (activity change), % at 20 µM, hits read low; 980 tested, under 10 active; AID 504616;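 active means mean activity change at or below -40% when tested at 20 µM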
# Apaf-1 act conf: confirmation of human Apaf-1 activators. shares compounds with Apaf-1 act. reconstituted apoptosome caspase-3 activity, DEVD-Rh110 fluorescence; hits give low values. activity change, negative = activation, % at 20 µM. actives 5% (n = 980);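 active means mean activity change at or below -40%, meaning activation of 40% or more, at 20 µM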
# Fluor interf act: counter-screen for Apaf-1 activators: fluorescence interference, dose response | shares compounds with Apaf-1 act | fluorescence interference counterscreen, Apaf-1 activator assay | EC50, µM | 55 tested, under 10 active; call rule not given here
# Active calls of the source: *; / = no result given.
SMILES,Apaf-1 act,Rh110 interf act,Apaf-1 act conf,others
COc1cccc(N2CCN(C(=O)c3ccc(=O)oc3)CC2C)c1 (stereo not drawn),-331.5*,-7.1,8.7,
O=C1CCCC/C1=C\Nc1ccc(Cl)cn1,-72.8*,9.3,16.8,
COc1ccccc1NS(=O)(=O)c1cccc(C(=O)N2CCN(C/C=C/c3ccccc3)CC2)c1,45.8,/,/,
CCOC(=O)c1c(N)n(CCOC(=O)c2cccs2)c2nc3ccccc3nc12,94.8,/,/,
Cc1ccccc1-n1c(C)nc2ccccc21,-75.2*,-5.7,5.3,
CC(=O)[C@H]1[C@H](c2cccc(Cl)c2)C(C#N)(C#N)[C@@H]2c3ccccc3C=CN21,55.9,/,/,
C=CCn1c(NC(=O)c2ccccc2Cl)c(C#N)c2nc3ccccc3nc21,96.1,/,/,
COc1ccc(S(=O)(=O)N2CCCCCC2)cc1C(=O)N(C)CCOc1ccccc1,54.8,/,/,
COc1ccc(C(=O)/C=C/Nc2cc(C)ccn2)cc1,-165.0*,-2.6,16.2,
CCCCC(CC)CN=C(N)NC(N)=NCCCCCCN=C(N)NC(N)=NCC(CC)CCCC (stereo not drawn),93.5,/,/,
COc1ccc(NC(=O)CCn2c(=S)[nH]c3ccccc3c2=O)cc1,85.7,/,/,
CCCCCCCCCCCCCCCC[N+](C)(C)CC,87.5,/,/,
COc1ccccc1NC(=S)Nc1cccc2cnccc12,97.0,/,/,
O=C(CSc1c[nH]c2ccccc12)N1CCOCC1,-42.2*,19.2,14.4,
O=[N+]([O-])c1cc(CN2CCN(c3cccc(C(F)(F)F)c3)CC2)c2cccnc2c1O,41.6,/,/,
N#Cc1c(N)sc(=S)c2c1CCN(Cc1ccccc1)C2,95.5,/,/,
CN(C)CCCNC(=S)NCC(c1ccc(Cl)cc1Cl)c1c[nH]c2ccccc12 (stereo not drawn),41.2,/,/,
COc1ccc(CNC(=O)CNS(=O)(=O)c2ccc(Cl)cc2)cc1,-176.7*,7.5,13.6,
CCOC(=O)C1CCCN(C2CCN(Cc3nc(Cc4ccccc4)no3)CC2)C1 (stereo not drawn),-72.0*,-0.2,11.0,
CCCCCn1c(N2CCC(Cc3ccccc3)CC2)nc2c1c(=O)[nH]c(=O)n2C,45.8,/,/,
CCc1cccc(NC(=S)Nc2cccc3ccccc23)c1,79.1,/,/,
O=C(COc1ccc2ccc(=O)oc2c1)Nc1ccc(N2CCCCC2)cc1,46.6,/,/,
C#CCOCCOCCOCCNc1nc(N2CCN(C(=O)CCCCCCCCCCNC(=O)Cn3cc(CCCCCN)nn3)CC2)nc(N2CCN(C(=O)CCCCCCCCCCNC(=O)[C@@H](CCSC)n3cc(CCO)nn3)CC2)n1,72.2,/,/,
O=C(COC(=O)c1ccccc1)NCC1CCCO1 (stereo not drawn),56.5,/,/,
Nc1ccc2ncccc2c1,85.5,/,/,
SMILES,Apaf-1 act,Rh110 interf act,Apaf-1 act conf,others
CN(C)CCC(c1ccccc1)c1ccccn1 (stereo not drawn),-2.9,/,/,
C#CCOCCOCCOCCNc1nc(N2CCN(C(=O)CCCCCCCCCCNC(=O)[C@H](CCCCN)n3cc(C)nn3)CC2)nc(N2CCN(C(=O)CCCCCCCCCCNC(=O)[C@H](CCCCN)n3cc(CCCC(=O)O)nn3)CC2)n1,62.7,/,/,
CC(=O)Nc1ccc(CN2CCc3c([nH]c4ccccc34)C2C(C)(C)C)cc1 (stereo not drawn),-55.2*,8.7,14.9,
O=C1C(c2ccccc2)=[N+]([O-])c2ccccc21,85.3,/,/,
CCC(=Nc1ccc(N)cc1)C1=C(O)C(C(=O)OC)C(C)(C)CC1=O (stereo not drawn),61.5,/,/,
O=C(CCSc1nc(-c2ccco2)cc(C(F)(F)F)n1)NCCN1CCOCC1,-55.7*,3.6,5.4,
Cc1cccc(NC(=O)CCNS(=O)(=O)c2cccc3nonc23)c1,-68.2*,-3.6,7.5,
Cc1ccc(-n2c(O)c(/C=N/Nc3ccc(S(=O)(=O)N4CCOCC4)cc3[N+](=O)[O-])c3ccccc3c2=O)c(C)c1,50.7,/,/,
O=C(C(Cc1ccccc1)N1C(=O)c2ccccc2C1=O)N1c2ccccc2CCc2ccccc21 (stereo not drawn),40.2,/,/,
CC(=O)OCC1=C(C(=O)O)N2C(=O)C(NC(=O)C(C)Cn3nc(C)c(Cl)c3C)C2SC1 (stereo not drawn),-90.2*,5.3,-18.9,
COc1ccc2[nH]c3c(c2c1)CCN1C(=O)C(CC(=O)NCCC2=CCCCC2)C[C@H](C(=O)N2CCOCC2)[C@@]31CCC1CCCC1 (stereo partly drawn),43.7,/,/,
O=C1C2=C(c3ccccc31)[N+](=O)C1CCCCC1N2[O-] (stereo not drawn),54.5,/,/,
Cc1cccc(CCNS(=O)(=O)c2cnc[nH]2)c1,-46.0*,-3.6,7.7,
CC(=O)Nc1ccc2c(c1)N(C(=O)CN(C)C)c1ccccc1CC2,42.6,/,/,
COc1ccc(N/C=C2\CCc3ccccc3C2=O)cc1,79.2,/,/,
O=C(c1ccc(Cn2c(=O)[nH]c3ccccc3c2=O)cc1)N1CCN(c2ccc(Cl)cc2)CC1,41.4,/,/,
CC[C@@H](C)[C@@H]1CN([C@@H](CN2CCC[C@H]2CN2C(N)=NC[C@H]2C(C)C)C(C)C)C(=N)N1CCCC1CCCC1,40.5,/,/,
O=C(NCCc1ccccc1)c1ccc2nc(-c3ccco3)c(-c3ccco3)nc2c1,45.8,/,/,
CN(C)CCCNC(=O)C[C@H]1C[C@H](C(=O)N2CCCCC2)[C@@]2(C)c3[nH]c4cc(-c5ccco5)ccc4c3CCN2C1=O,41.9,/,/,
CC(C)(C)NS(=O)(=O)c1ccc(CCC(=O)O)cc1,-99.4*,/,/,
Cc1cccc(NC(=O)c2cc(NC(=O)C3CCCCC3C(=O)O)ccc2N2CCOCC2)c1 (stereo not drawn),-126.7*,3.3,11.8,
COc1ccc2cc3cc(C(=O)NCCCN4CCc5ccccc5C4)sc3nc2c1,42.0,/,/,
Cc1ccc(N/N=C2\CC(=O)c3ccccc32)cc1Cl,76.5,/,/,
Cc1nn(-c2ccccc2)c2c1C(c1ccccc1)C(C#N)=C(N)O2 (stereo not drawn),96.5,/,/,
C=CCn1c(SCC(=O)Nc2sccc2C(N)=O)nc2sc(CC)cc2c1=O,42.1,/,/,
COC(=O)c1ccc(C(=O)OC)c(NC(=O)CN2CCN(c3ccccc3)CC2)c1,-190.9*,-0.8,12.5,
C#CCOCCOCCOCCNc1nc(N2CCN(C(=O)CCCCCCCCCCNC(=O)[C@H](CCCCN)n3cc(CCO)nn3)CC2)nc(N2CCN(C(=O)CCCCCCCCCCNC(=O)[C@H](CCCN=C(N)N)n3cc(C[C@@H](C)CC)nn3)CC2)n1,77.7,/,/,
CCC(=O)Nc1ccccc1C(=O)N1CCCC1,-43.6*,-8.2,5.2,
CS(=O)(=O)N(CC(=O)Nc1ccccc1C(=O)N1CCCC1)c1cccc([N+](=O)[O-])c1,-71.3*,/,/,
O=C(NCc1ccccc1)c1ccc(CN(c2ccccn2)S(=O)(=O)c2ccccc2)cc1,-114.7*,4.0,2.3,

# Screening data as filed in PubChem.
